Bioassay records: PubChem BioAssay, The Scripps Research Institute Molecular Screening Center
MsrA inhibitor: inhibits bovine methionine sulfoxide reductase A | purified bovine MsrA, absorbance read-out | 0.75% of 360,000 active | inhibition, % at 15.5 µM;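 also: 0% = vehicle wells with enzyme and 100% = reference inhibitor wells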
procasp3 activ: procaspase-3 (human) activation. P42574. recombinant procaspase-3 D3A, Ac-DEVD-pNA absorbance 405 nm. activation, % at 8.5 µM. 0.11% of 330,000 active;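 active = activation above the mean of all tested compounds plus 3 SD, cut at about 21% in these data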;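 also: 0% = DMSO alone and 100% = DMSO wells spiked with extra 5 µM PC-3 D3A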
Target sequence (P42574 whole entry D9A/D28A/D175A): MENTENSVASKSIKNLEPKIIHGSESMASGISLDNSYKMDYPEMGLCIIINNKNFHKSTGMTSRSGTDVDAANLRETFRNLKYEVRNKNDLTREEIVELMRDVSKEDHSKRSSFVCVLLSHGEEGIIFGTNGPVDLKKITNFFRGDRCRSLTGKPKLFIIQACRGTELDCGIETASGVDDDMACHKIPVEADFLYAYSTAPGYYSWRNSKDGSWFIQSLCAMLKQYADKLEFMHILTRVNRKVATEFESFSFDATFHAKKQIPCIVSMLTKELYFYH
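Assay system: Procaspase-3 D3A mutant, all three cleavage aspartates alanine. Buffer or medium: Zinc-free HEPES saline buffer with Triton X-100. Times: 1 h compound preincubation, 2 h substrate hydrolysis at 25 °C. Measured by: 405 nm absorbance of p-nitroaniline, reads at 0 and 120 min. Read-out basis: percent activation relative to control range. Replicates: singlicate.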
bovine MsrA act: activates bovine MsrA enzyme. purified bovine MsrA, absorbance read-out. 0.3% of 360,000 active. activation, % at 10.6 µM. AID 602163; in the data active = activation above about 7.5%;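 also: 0% = vehicle and 100% = reference activator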
procasp7 counter: counter-screen: procaspase-7 (human) activation. P55210. recombinant procaspase-7, Ac-DEVD-pNA absorbance 405 nm; D23A/D198A/D206A triple mutant, cannot self-cleave; scale: DMSO 0, 5 µM enzyme 100. activation, % at 8.5 µM. 0.093% of 330,000 active. AID 463210;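 active = percent activation above the screen-wide mean plus 3 SD, cut at about 25% in these data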
Target sequence (P55210 whole entry D23A/D198A/D206A): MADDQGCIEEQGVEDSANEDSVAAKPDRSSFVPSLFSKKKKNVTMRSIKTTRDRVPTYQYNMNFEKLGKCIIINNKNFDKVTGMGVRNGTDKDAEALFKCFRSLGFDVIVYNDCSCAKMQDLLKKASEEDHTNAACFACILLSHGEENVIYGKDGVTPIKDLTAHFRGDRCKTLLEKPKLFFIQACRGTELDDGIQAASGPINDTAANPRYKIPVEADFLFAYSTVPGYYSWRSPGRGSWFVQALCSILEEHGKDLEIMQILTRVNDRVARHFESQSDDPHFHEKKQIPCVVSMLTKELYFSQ
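Assay system: Uncleavable procaspase-7 mutant enzyme; Input: 2 µM procaspase-7 mutant as dispensed; Also added: DEVD-pNA substrate; Medium: Zinc-free HEPES pH 7.4 with 300 mM NaCl, 0.01% Triton X-100; Timing: 1 h compound preincubation, 2 h substrate cleavage, 25 °C; Measured by: Epi-absorbance of released pNA at 405 nm, two timepoints.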
MsrA inh confirm: confirmation of bovine MsrA inhibitors; shares compounds with MsrA inhibitor; purified bovine MsrA, absorbance read-out; inhibition, % at 15.5 µM; 41% of 2,300 active;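 also: coupled to thioredoxin reductase with NADPH and selenocystamine and DMSO as substrate; 0% = vehicle only and 100% = full effect of reference inhibitor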
* = called active by the depositor; . = no result given. This is a sample that favours compounds with a hit; in the whole collection about 1.2% have one here. Rule as the data show it, unless noted: active = inhibition above about 4.5%; inactive = the rest.

SMILES	MsrA inhibitor	procasp3 activ	bovine MsrA act	procasp7 counter	MsrA inh confirm
Cc1c(O)ccc(C(=O)COc2ccccc2F)c1O	4.8*	-9	-12	0	3
COc1ccc(-c2cc(C(F)F)n3ncc(C(=O)n4ccnc4C)c3n2)cc1	4.7*	-3	-10	7	11*
CN1CCCCC(NC(=O)c2ccc(F)c(F)c2)C1=O (stereo not given)	0	.	.	.	.
O=C(N[C@@H](Cc1cccnc1)C(=O)N1CCC[C@H]1C(=O)NCCc1ccccc1Cl)c1cccs1	0	.	.	.	.
C[C@@H]1C=CCCO[C@]12C(=O)N(CC1CC1)c1ccccc12	-2	.	.	.	.
CN(C)c1nc(NCc2ccccc2)nc(SCC(=O)Nc2ccccc2Cl)n1	0	1	-1	7	.
O=C(/C=C/c1cccs1)Nc1ccc(S(=O)(=O)Nc2ncccn2)cc1	4.7*	7	-7	13	4
CCOC(=O)CN1C(=O)[C@]2(OCCC=C[C@H]2C)c2ccccc21	3	.	.	.	.
CC(=O)Nc1ccc(/C=N/Nc2nc3ccccc3[nH]2)cc1	8.2*	4	-6	-14	5.9*
CCOC(=O)N1CCN(CC(=O)c2ccc(O)c(C)c2O)CC1	2	2	-3	9	.
COc1ccc(N/C=C2\CCOC2=O)cc1	5.4*	2	-14	-5	4
O=C1CCC(=O)N1c1nc2nc(-c3ccccc3)cc(-c3ccccc3)n2n1	4.7*	-4	-8	2	2
COc1cc(C=NN=c2sc3ccccc3n2C)ccc1OCCO	3	.	.	.	.
Nc1ccccc1-n1nc2ccc3ccccc3c2n1	0	.	-1	.	.
COc1cc(/C=C2\SC(=O)N(c3cccc(Cl)c3)C2=O)cc([N+](=O)[O-])c1O	1	.	-2	.	.
COc1ccc(Nc2ncc(C(=O)O)c3ccccc23)cc1	2	0	-6	2	.
CC(Sc1ncc(C(F)(F)F)cc1Cl)C(=O)NC(N)=O (stereo not given)	19*	5	-4	2	15*
COc1cc(/C=C2/C(=O)N(c3ccc([N+](=O)[O-])cc3)N=C2N2CCOCC2)ccc1O	4.7*	11	-3	-5	4.6*
Cc1ccsc1/C=N/NC(=O)c1ccc(Cn2cc(Br)cn2)o1	4.7*	-4	-2	7	4
CC1CCN(c2nc3nonc3nc2N2CCC(C)CC2)CC1	-1	1	-1	-6	.
O=C(C(=O)N1CCN(S(=O)(=O)c2cccc3ccccc23)CC1)c1cccc(C(F)(F)F)c1	0	.	.	.	.
O=C(N/N=C/c1cccnc1)/C(=C\c1cccs1)NC(=O)c1ccccc1	7.3*	-5	3	-4	4.7*
O=C(NC(CC1=CCCCC1)c1ccc2ccccc2c1)C(F)(F)F (stereo not given)	0	.	.	.	.
Cc1cc(O)cc(=O)n1-c1cccc(C(F)(F)F)c1	1	.	.	.	.
COc1cc2nn(-c3ccccc3N)nc2cc1OC	4.8*	.	-2	.	2
SMILES	MsrA inhibitor	procasp3 activ	bovine MsrA act	procasp7 counter	MsrA inh confirm
COCCCNc1oc(/C=C/c2ccccc2)nc1C#N	5.9*	4	-5	2	4
Cc1ncc(CO)c(CNc2ccc(-c3nc4ccccc4[nH]3)cc2)c1O	6.4*	.	-6	.	5.2*
COC(=O)c1cc2c(c3c4ccccc4n(S(=O)(=O)c4ccc(OC)cc4)c13)C(=O)N(Cc1ccc(N(C)C)cc1)C2	2	.	.	.	.
COc1ccc(/C=C2/SC(=O)N(CCNC(=O)C3CCCN3C(=O)c3cccs3)C2=O)cc1 (stereo not given)	5.6*	-3	-5	-1	4
Nc1ccc2nc(-c3cc(Cl)c(N)c(Cl)c3)[nH]c2c1	4.8*	7	-11	9	5.6*
COC(=O)/C(=C1/Oc2ccc(C)cc2S1)C(F)(F)F	9.6*	-1	-14	-2	11*
CC(C)C(=O)N1CCN(c2ccc([N+](=O)[O-])c(NC(C)c3ccccc3)c2)CC1 (stereo not given)	12*	-8	-3	-18	7.2*
O=C(N/N=C/c1ccc([N+](=O)[O-])o1)c1cc(-c2ccncc2)nc2ccccc12	6.1*	3	-10	4	2
CCOC(=O)C1=C(C(=O)OCC)C2N(Cc3ccc(Br)cc3)c3ccccc3[C@@]23C[C@@H](C(=O)OC)N(S(=O)(=O)c2ccc(F)cc2)C3=N1 (stereo not given in full)	0	.	.	.	.
COc1ccc(Cn2cc(CN3[C@@H](c4ccccc4)COc4cc(Br)ccc4S3(=O)=O)nn2)cc1	0	.	.	.	.
Nc1ncnc(N)c1NC(=O)c1ccccc1	0	.	.	.	.
O=C(N/N=C/c1ccc([N+](=O)[O-])cc1)c1cc(C2CC2)[nH]n1	5.3*	1	-3	-2	5.3*
COc1ccc(C=CC(=O)c2ccc([N+](=O)[O-])cc2)cc1	-1	.	1	.	.
Cc1cccc(NC(=O)c2nc[nH]c2C(=O)N(C)CCO)c1	1	.	.	.	.
CCOC(=O)C1=C(C(=O)OCC)C2N(Cc3ccc(C#N)cc3)c3ccccc3[C@@]23C[C@@H](C(=O)OC)N(S(=O)(=O)c2cccs2)C3=N1 (stereo not given in full)	1	.	.	.	.
Cc1ccc(/C=C(\C#N)C(=O)Nc2c(C)cccc2C)s1	7.1*	2	-4	0	6.1*
CN(C)S(=O)(=O)c1ccc2nc(NC(=O)c3cccs3)sc2c1	6.2*	1	-3	-5	5.4*
CCCC1S/C(=N/N=C/c2cccs2)NC1=O (stereo not given)	3	-7	-6	10	.
O=C(Cc1ccc(NC(=O)C2CCCN(C(=O)c3ccccc3)C2)cc1)Nc1cccc(C(=O)N2CCCC2)c1 (stereo not given)	1	.	.	.	.
Cc1cc(/N=C/C=C2\N(C)c3ccccc3C2(C)C)n(CCC#N)n1	5.4*	-4	-3	-14	3
CS(=O)(=O)c1ccc2nc(NC(=O)c3ccco3)sc2c1	5.7*	-20	0	-23	4.7*
CCC(C)NC(=O)CSc1nc(-c2cccs2)cc(C(F)(F)F)n1 (stereo not given)	6.2*	8	-4	4	1
Cc1c(NC(=S)N/N=C/c2ccc(N(C)C)cc2)c(=O)n(-c2ccccc2)n1C	5.0*	-1	-6	-7	4.6*
COc1cccc(Nc2nc3ccccc3n3nnnc23)c1	8.8*	4	-2	7	7.9*
O=C(NCC1CCN(C(=O)C(=O)c2cccs2)CC1)c1cccnc1	0	.	.	.	.
SMILES	MsrA inhibitor	procasp3 activ	bovine MsrA act	procasp7 counter	MsrA inh confirm
COc1ccc(/C=N/NC(=O)c2cnccn2)cc1O	4.8*	7	-6	0	4.8*
CCn1c2c(n(C(C)=O)c1=O)C[C@@H](c1ccccc1)[C@@H](C)[C@@H](C(=O)N1CCCC1)C2	0	.	.	.	.
Cc1noc(C)c1NC(=O)N(C)C[C@H]1Oc2ccc(NC(=O)NC(C)C)cc2C(=O)N([C@H](C)CO)C[C@H]1C	1	0	-13	0	.
CCc1c(-c2ccc(Br)cc2)ncn1CCc1ccccc1OC	0	.	.	.	.
CC(=O)CCN1CCSCCS1(=O)=O	-1	.	.	.	.
Fc1ccccc1-c1n[nH]c(=S)n1/N=C/c1c[nH]c2ccccc12	11*	-10	0	-16	7.3*
